Screening data: PubChem, several laboratories
STEP inh = STEP (human) phosphatase inhibition | P54829 | recombinant STEP, OMFP fluorogenic substrate, fluorescence | inhibition, % at 20 µM | hit rate 0.25% among 360,000;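 active = inhibition at 20 µM, scaled per plate between control wells, above about 37%, limit read from the data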;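 note: 0% = DMSO with enzyme and substrate and 100% = substrate only without enzyme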
Target sequence (P54829 whole entry, looked up): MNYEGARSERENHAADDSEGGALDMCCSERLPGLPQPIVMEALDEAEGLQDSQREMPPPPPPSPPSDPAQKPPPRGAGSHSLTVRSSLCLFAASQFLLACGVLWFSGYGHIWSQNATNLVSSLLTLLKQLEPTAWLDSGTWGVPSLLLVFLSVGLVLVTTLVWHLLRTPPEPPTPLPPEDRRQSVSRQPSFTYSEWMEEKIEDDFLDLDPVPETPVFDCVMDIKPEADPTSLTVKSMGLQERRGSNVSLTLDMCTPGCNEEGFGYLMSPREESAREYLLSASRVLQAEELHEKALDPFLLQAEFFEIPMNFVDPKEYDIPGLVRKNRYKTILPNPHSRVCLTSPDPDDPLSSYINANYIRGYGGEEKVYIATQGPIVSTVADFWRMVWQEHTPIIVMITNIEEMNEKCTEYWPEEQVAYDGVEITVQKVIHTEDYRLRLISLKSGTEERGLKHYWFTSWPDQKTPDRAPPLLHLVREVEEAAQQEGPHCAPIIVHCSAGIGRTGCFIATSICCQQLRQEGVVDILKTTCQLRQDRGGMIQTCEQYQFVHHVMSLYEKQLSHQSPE
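medium = Bis-Tris buffer pH 6.0, 2.5 mM DTT, 0.005% Tween 20 | test system = STEP (striatal-enriched tyrosine phosphatase) enzyme, cell-free | measure = normalized % inhibition | compound dosing = 20 µM, 1% DMSO | also added = 25 µM OMFP | schedule = reaction 20 min, ambient temperature | measured by = fluorescence read at 480 nm ex / 540 nm em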
LMPTP inh = blocks human LMPTP phosphatase. AID 651560. hit rate 0.22% among 360,000. recombinant LMPTP-A, OMFP fluorogenic substrate, fluorescence intensity. inhibition, % at 20 µM;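 active = compounds that cut the enzyme signal by at least half of the control window in the single-dose screen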;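 note: plate controls were DMSO wells with enzyme plus substrate for no effect and substrate without enzyme for full effect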
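material = LMPTP-A | quantity = 0.625 nM enzyme | reagent = OMFP substrate, 400 µM final | buffer or medium = Bis-Tris pH 6.0, DTT, detergent | detection = endpoint fluorescence intensity from OMFP dephosphorylation | dosing = single 20 µM dose | read-out basis = % inhibition relative to no-enzyme and uninhibited control wells | control set = no-enzyme and uninhibited controls | timing = 50 min at room temperature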
SUMO1 PPI mod = SUMO1-SIM interaction modulation. P63165. SUMO1 binding to a labelled peptide, TR-FRET, 1 h. inhibition, % at 20 µM. hit rate 0.33% among 360,000. AID 602429; in the data active = inhibition above about 37%
Pemphigus Ab inh = human desmoglein-3 autoantibody binding inhibition; DSG3-coupled beads, scFv-anti-DSG3-GFP binding, flow cytometry; hits give low values; hit rate 0.48% among 310,000; P32926; binding (percent of control), % at 10 µM;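 active = binding more than 3 SD below its plate's average and above zero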;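 note: hits lower antibody fragment binding to DSG3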
Scp-1 inhibitor = inhibitors of human Scp-1 phosphatase. Q9GZU7. Recombinant Scp1, phosphopeptide, malachite green phosphate absorbance. inhibition, % at 20 µM. hit rate 0.88% among 340,000;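 active = inhibition above about 50% at 20 µM, limit read from the data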;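 note: plate controls were DMSO wells with enzyme for no effect and wells lacking enzyme for full effect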
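Incubation: 45 min enzyme reaction at room temperature / System: truncated SCP-1 phosphatase (76-261aa) / Reagent: Phospho 17-mer peptide substrate / Buffer or medium: Acidic Tris acetate buffer with magnesium and detergent / Signal: absorbance at 630 nm / Doses: one concentration, 20 µM, with 1.0% DMSO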
* marks the source's active call; other numbers are inactive results; / = no result given. Shown are actives, neighbours in structure and some others; about 1.7% of the full set was active somewhere.

SMILES | STEP inh | LMPTP inh | SUMO1 PPI mod | Pemphigus Ab inh | Scp-1 inhibitor
CC(=O)Nc1ccc(S(=O)(=O)C(C#N)c2nc3ccccc3nc2NCCN2CCOCC2)cc1 (stereo not given) | 0.6 | 2.3 | -7.3 | 97.0 | -2.3
CN(C)S(=O)(=O)c1cccc(NC(=O)COC(=O)CNC(=O)c2ccccc2F)c1 | -1.1 | 0.4 | -2.8 | 100.9 | -6.8
O=C1C=CC(=O)c2c(O)c(N3CCN(CCO)CC3)c(Cl)c(O)c21 | 26.8 | 76.0* | 90.5* | 63.2 | 73.1*
C#CCOCCOCCOCCNc1nc(N2CCN(C(=O)CCCCCCCCCCNC(=O)[C@@H](CCSC)n3cc(CCO)nn3)CC2)nc(N2CCN(C(=O)CCCCCCCCCCNC(=O)[C@H]([C@@H](C)CC)n3cc(CCCCN=C(N)N)nn3)CC2)n1 | 8.7 | 12.9 | 90.3* | 157.0 | 37.5
CN(C)c1ccc(C(=O)c2ccc(O)cc2O)cc1 | -0.3 | 1.0 | -4.9 | / | -14.5
CC[n+]1ccccc1/C=C1\Sc2ccc(C)cc2N1C | -1.0 | 0.6 | -33.0 | 107.0 | 79.4*
CCn1cc(C(=O)O)c(=O)c2cc(F)c(N3CCN(C(=S)NC(=O)c4ccc(F)c(F)c4)CC3)cc21 | 2.0 | 51.6* | 15.8 | 85.9 | 5.6
O=C(CSc1nncc2ccccc12)Nc1cccc(C(=O)O)c1 | 1.3 | -2.5 | 5.4 | 100.8 | -5.8
COc1ccc(C2=Nn3c(nnc3-c3ccccc3F)SC2)cc1OC1CCOC1 (stereo not given) | 0.4 | 2.2 | -26.7 | 81.5* | 4.0
CC(CNC(=O)c1cccs1)c1ccc([N+](=O)[O-])cc1 (stereo not given) | -2.6 | -1.4 | 55.5* | 98.7 | 4.7
Cc1c(C(=O)OCC2CCCO2)[nH]c2c1C(=O)CC(c1ccco1)C2 (stereo not given) | 2.9 | 52.7* | 19.4 | 106.3 | 83.9*
O=C1C=CC(=O)c2c(O)c(N3CCN(CCOCCO)CC3)c(Br)c(O)c21 | 86.1* | 77.0* | 109.4* | / | 70.2*
CN(/N=C/c1c[nH]c2ccccc12)c1cnn(-c2ccc(F)c(Cl)c2)c(=O)c1Cl | -2.9 | 1.2 | -1.3 | 101.7 | 2.5
Cc1ccc(-n2sc3cc(F)ccc3c2=O)c(C)c1 | 0.6 | -1.8 | 3.3 | 62.5* | /
COc1cc(Sc2ccc(C)cc2)c(OC)cc1N | 1.1 | 1.6 | -2.1 | 80.1* | 2.5
CCC1CCC2(CC1)NC(=O)N(CC(=O)Nc1ccc(OC)c(Cl)c1)C2=O (stereo not given) | -2.5 | -0.8 | -1.0 | 101.5 | -9.8
Cc1noc(C)c1NC(=O)N(C)C[C@H]1Oc2ccc(NC(=O)CCC(F)(F)F)cc2C(=O)N([C@H](C)CO)C[C@@H]1C | 2.4 | -0.3 | 1.5 | 100.4 | 5.2
O=C(Nc1ccc(S(=O)(=O)Nc2cnc3ccccc3n2)cc1)c1ccc(Cl)c([N+](=O)[O-])c1 | -2.3 | 1.0 | 1.3 | 111.3 | -8.6
CCCCCCNC(=O)c1cc(S(=O)(=O)N2CCc3ccccc32)ccc1F | 0.1 | 0.7 | 10.6 | 86.9* | -3.4
Cc1cccc(N2CCN(C(=O)C3CCN(S(=O)(=O)c4c(C)noc4C)CC3)CC2C)c1 (stereo not given) | -0.4 | 0.5 | 2.4 | 46.2* | 0.7
COc1ccc(/C=C2\SC(=S)N(C(Cc3ccccc3)C(=O)O)C2=O)cc1 (stereo not given) | 6.8 | 0.4 | -14.0 | 96.7 | -4.5
Cc1oc(-c2ccccc2Cl)nc1CS(=O)CC(=O)NCc1ccc(Cl)cc1 (stereo not given) | 2.5 | -0.1 | 5.2 | 102.9 | -7.5
CN1CCN(C(=O)c2cnn(-c3ccccc3)c2NC(=O)c2ccccc2Cl)CC1 | 0.9 | 0.4 | 55.2* | 101.8 | -5.5
COc1ccc(NC(=O)c2cccc(-n3c(C)ccc3C)c2)c(OC)c1 | -1.4 | 0.6 | 0.0 | 115.7 | -1.8
CCn1nnnc1NCc1ccc(SC)cc1 | -0.8 | 0.2 | 3.5 | 98.1 | -1.2
COc1cc(C2C(C#N)=C(N)Oc3cc(C)oc(=O)c32)cc2c1OCO2 (stereo not given) | -1.3 | 1.4 | 46.4* | 101.2 | 3.4
COc1ccc(/C=N/NC(=O)CCn2cnc(-c3ccccc3)c2-c2ccccc2)cc1 | 117.8* | 1.5 | 0.3 | 104.5 | 1.2
COc1cccc(C(=O)Oc2c(Br)cc(Br)cc2/C=N/NC(=O)c2cc(C)[nH]n2)c1 | -0.4 | 5.1 | -0.1 | 94.0 | -5.7
Cc1cc2[nH]c3c4ccccc4nc(C)c3c2cc1C | 5.6 | 55.1* | 18.0 | 125.0 | 0.5
CCOC(=O)c1sc(NC(=O)OC)c(C(=O)OC)c1C | 0.9 | -0.7 | 6.9 | 100.6 | -6.1
